This is an account of results in ChEMBL document CHEMBL1143230, “5-Substituted 2-aminothiophenes as A1 adenosine receptor allosteric enhancers” (Bioorg Med Chem, 2008).

What all share (conditions): CHO-K1
In experiment [1] the target is T1, Adenosine receptor A1 (Homo sapiens) (UniProt P30542).
T1 sequence (whole entry): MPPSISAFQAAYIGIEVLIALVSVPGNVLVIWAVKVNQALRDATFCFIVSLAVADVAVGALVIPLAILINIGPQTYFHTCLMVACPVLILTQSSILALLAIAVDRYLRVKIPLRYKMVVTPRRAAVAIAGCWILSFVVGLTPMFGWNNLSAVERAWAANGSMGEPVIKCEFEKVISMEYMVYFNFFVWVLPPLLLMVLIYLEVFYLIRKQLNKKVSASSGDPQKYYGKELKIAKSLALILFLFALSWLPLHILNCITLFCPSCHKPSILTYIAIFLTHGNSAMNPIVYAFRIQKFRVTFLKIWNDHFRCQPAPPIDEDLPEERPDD
As to the kind of experiment: Activity at human adenosine A1 receptor expressed in CHOK1 cells assessed as agonist-receptor ternary complex remaining by […]. In kind it is functional, cell-based. An outline of the steps:
(§1)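 Membranes from CHO-K1 cells stably expressing hA1AR, 10 ug protein. Phase 2: vehicle or enhancer for 30 min. Phase 3: 100 uM BW-1433 plus 25 uM GTPgammaS for 10 min. Score = % specific binding remaining. ED50 and maximal score from hyperbolic fit over 0.1–50 uM, N = 2–3.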

The target of experiment [2] is T1, Adenosine receptor A1 (Homo sapiens). As to the kind of experiment: Activity at human adenosine A1 receptor expressed in CHOK1 cells assessed as agonist-receptor ternary complex remaining by […] after 10 mins. The format is functional, cell-based. The arrangement: concentration or dose not given beside the values. An outline of the steps: as §1
In general terms: Binding of GTPγS marks nucleotide exchange on a G protein.

Experiment [3] has the same target. As to the kind of experiment: Displacement of [3H]CPX from human adenosine A1 receptor expressed in CHOK1 cells at 10 uM relative to control. In kind it is cell-based. In a few lines: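 Membranes from CHO-K1 cells expressing human A1 receptor, resuspended at 400 ug/mL in HE buffer with 1 U/mL adenosine deaminase. Incubated with [3H]CPX (2 nM in the added buffer) and 10 uM enhancer (final) for 90 min at room temperature. Non-specific binding defined with 100 uM NECA. Filtration, scintillation counting, triplicate, expressed as % inhibition versus control binding.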

The inhibition is the percentage by which the read-out fell short of the control. On to `CC(=O)c1ccc(-c2sc(N)c(C(=O)c3ccccc3)c2-c2cccc(C(F)(F)F)c2)cc1`, for which the ED50 in experiment [1] was greater than 10 µM. In addition, the Activity in experiment [2] stood at 4.8%. In addition, the inhibition in experiment [3] was 25.6%.

Take `Nc1sc(-c2ccc(Cl)cc2)c(-c2cccc(C(F)(F)F)c2)c1C(=O)c1ccccc1`: the ED50 in experiment [1] was greater than 10 µM. Further, the Activity in experiment [2] came out at 22.5%. In experiment [3], this compound returned an inhibition of 59.1%.

For `CCOC(=O)c1c(N)sc(-c2ccc(C(C)=O)cc2)c1-c1cccc(C(F)(F)F)c1`, the ED50 in experiment [1] was greater than 10 µM. Besides, in experiment [2], the Activity was 28.5%. Also, the inhibition in experiment [3] was found to be 64.6%.

As for `CC(=O)c1cccc(-c2sc(N)c(C(=O)c3ccccc3)c2-c2cccc(C(F)(F)F)c2)c1`, the ED50 in experiment [1] was greater than 10 µM. Moreover, the Activity in experiment [2] worked out at 18.5%. In experiment [3], this compound displayed an inhibition of 33.1%.

For the compound `CCOC(=O)c1c(-c2cccc(C(F)(F)F)c2)csc1N`, in experiment [1], the ED50 is 9.4 µM. Also, the Activity in experiment [2] worked out at 7.8%. The inhibition in experiment [3] was determined as 93%.

For the compound `CCOC(=O)c1c(N)sc(-c2ccc(Cl)cc2)c1-c1cccc(C(F)(F)F)c1`, the ED50 in experiment [1] came to 6.6 µM. Further, in experiment [2], the Activity was determined as 57%. Moreover, the inhibition in experiment [3] was 58.4%.

Consider `CCOC(=O)c1c(N)sc(-c2ccc(-c3ccncc3)cc2)c1-c1cccc(C(F)(F)F)c1`, for which, in experiment [1], the ED50 is greater than 10 µM. Also, the Activity in experiment [2] was determined as 0%. In experiment [3], this compound gave an inhibition of 91%.

Consider `Nc1sc(-c2ccc([N+](=O)[O-])cc2)c(-c2cccc(C(F)(F)F)c2)c1C(=O)c1ccccc1`, for which the ED50 in experiment [1] was greater than 10 µM. The Activity in experiment [2] was determined as 23.7%. Further, the inhibition in experiment [3] amounted to 34.8%.

For `CCOC(=O)c1c(N)sc(-c2ccc([N+](=O)[O-])cc2)c1-c1cccc(C(F)(F)F)c1`, in experiment [1], the ED50 was greater than 10 µM. Moreover, in experiment [2], the Activity amounted to 10.3%. Besides, in experiment [3], the inhibition is 71.4%.

As for `CCOC(=O)c1c(N)sc(-c2ccc(OC)cc2)c1-c1cccc(C(F)(F)F)c1`, the ED50 in experiment [1] is greater than 10 µM. Also, in experiment [2], the Activity turned out to be 17.5%. The inhibition in experiment [3] is 81.5%.

`COc1ccc(-c2sc(N)c(C(=O)c3ccccc3)c2-c2cccc(C(F)(F)F)c2)cc1`: in experiment [1], the ED50 is greater than 10 µM. For the same compound, in experiment [2], the Activity amounted to 7.4%. The compound further came in with an inhibition in experiment [3] of 65.2%.

In the case of `CCOC(=O)c1c(N)sc(-c2cccc(C(C)=O)c2)c1-c1cccc(C(F)(F)F)c1`, in experiment [1], the ED50 is greater than 10 µM. Also, the Activity in experiment [2] was found to be 14.4%. The same compound gave an inhibition in experiment [3] of 68.9%.

On to `Nc1scc(-c2cccc(C(F)(F)F)c2)c1C(=O)c1ccccc1`, for which, in experiment [1], the ED50 worked out at 15.8 µM. Moreover, in experiment [2], the Activity was 76.8%. For the same compound, the inhibition in experiment [3] stood at 61.1%.

Consider `CCOC(=O)c1c(N)sc(-c2ccc(C(F)(F)F)cc2)c1-c1cccc(C(F)(F)F)c1`, for which the ED50 in experiment [1] was greater than 10 µM. In experiment [2], the Activity was determined as 14.8%. The compound also showed an inhibition in experiment [3] of 48.5%.

For the compound `CCOC(=O)c1c(N)sc(-c2ccccc2)c1-c1cccc(C(F)(F)F)c1`, the ED50 in experiment [1] was greater than 10 µM. For the same compound, the Activity in experiment [2] is 13.2%. The inhibition in experiment [3] is 83.6%.

For the compound `Nc1sc(-c2ccccc2)c(-c2cccc(C(F)(F)F)c2)c1C(=O)c1ccccc1`, the ED50 in experiment [1] was 2.3 µM. Further, the Activity in experiment [2] came out at 18.1%. Also, the inhibition in experiment [3] was found to be 82.4%.

Regarding `Nc1sc(Cl)c(-c2cccc(C(F)(F)F)c2)c1C(=O)c1ccccc1`, in experiment [1], the ED50 was greater than 10 µM. Moreover, in experiment [2], the Activity came out at 22.2%. For the same compound, in experiment [3], the inhibition amounted to 87.1%.

Regarding `Nc1sc(Br)c(-c2cccc(C(F)(F)F)c2)c1C(=O)c1ccccc1`, the ED50 in experiment [1] is greater than 10 µM. Besides, the Activity in experiment [2] came to 53.5%. The inhibition in experiment [3] came to 47.5%.
